Test results from ChEMBL document CHEMBL1817556, “Substituted lactam and cyclic azahemiacetals modulate Pseudomonas aeruginosa quorum sensing” (Bioorg Med Chem, 2011).

Experiments:
[1] = target: T1, Acyl-homoserine-lactone synthase (Pseudomonas aeruginosa (strain ATCC 15692 / PAO1 / 1C / PRS 101 / LMG12228)) (UniProt P33883); assay: Modulation of Pseudomonas aeruginosa lacZ-fused lasI expressed in Escherichia coli DH5alpha co-expressing pBAD-lasR assessed as 3-oxo-C12-AHL-induced effect at 0.70 mM after 3 hrs by beta-galactosidase assay relative to control
T1 sequence (whole entry): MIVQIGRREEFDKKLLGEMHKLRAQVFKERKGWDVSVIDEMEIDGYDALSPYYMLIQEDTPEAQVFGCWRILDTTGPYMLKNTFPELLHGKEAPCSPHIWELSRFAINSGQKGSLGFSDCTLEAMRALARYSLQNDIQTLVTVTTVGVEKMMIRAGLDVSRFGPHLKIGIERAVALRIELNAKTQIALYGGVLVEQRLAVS
Procedure, shortened: (§1)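 E. coli DH5α carrying pSC11 (PlasI-lacZ translational fusion) and pJN105L (PBAD-lasR) was grown overnight in LB with ampicillin (100 μg/ml) and gentamicin (15 μg/ml), then diluted to OD600 0.150. Arabinose (0.2% w/v), 3-oxo-C12-AHL (2 μM) and test compound or DMSO were added. Cultures were shaken 3 h at 37 °C. β-Galactosidase activity was read in Miller units and expressed as % of the solvent sample. Triplicates per biological replicate, repeated at least twice; paired two-tailed t-test.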

[2] = target: T1, Acyl-homoserine-lactone synthase (Pseudomonas aeruginosa (strain ATCC 15692 / PAO1 / 1C / PRS 101 / LMG12228)); assay: Modulation of Pseudomonas aeruginosa lacZ-fused lasI expressed in Escherichia coli DH5alpha co-expressing pBAD-lasR assessed as 3-oxo-C12-AHL-induced effect at 0.93 mM after 3 hrs by beta-galactosidase assay relative to control; procedure, shortened: as §1
[3] = target: T1, Acyl-homoserine-lactone synthase (Pseudomonas aeruginosa (strain ATCC 15692 / PAO1 / 1C / PRS 101 / LMG12228)); assay: Modulation of Pseudomonas aeruginosa lacZ-fused lasI expressed in Escherichia coli DH5alpha co-expressing pBAD-lasR assessed as 3-oxo-C12-AHL-induced effect at 0.23 mM after 3 hrs by beta-galactosidase assay relative to control; procedure, shortened: as §1
[4] = target: 3-(3-hydroxydecanoyloxy)decanoate synthase (Pseudomonas aeruginosa (strain ATCC 15692 / PAO1 / 1C / PRS 101 / LMG12228)) (UniProt Q51559); assay: Modulation of Pseudomonas aeruginosa lacZ-fused rhlA expressed in Escherichia coli DH5alpha co-expressing Ptac-rhlR assessed as C4-AHL-induced effect at 0.23 mM after 4 hrs by beta-galactosidase assay relative to control
Procedure, shortened: (§2)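 rhl reporter: E. coli DH5α carrying pECP61.5 (Ptac-rhlR, PrhlA-lacZ) was grown overnight in LB with ampicillin (100 μg/ml) only, then diluted to OD600 0.150. It was induced with 1 mM IPTG, and 2 μM C4-HSL plus compound or DMSO were added at OD600 1.0. Cultures were shaken 4 h at 37 °C. β-Galactosidase activity was read in Miller units as % of the solvent sample. Triplicates per biological replicate, at least two repeats; paired two-tailed t-test.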

[5] = target: T1, Acyl-homoserine-lactone synthase (Pseudomonas aeruginosa (strain ATCC 15692 / PAO1 / 1C / PRS 101 / LMG12228)); assay: Modulation of Pseudomonas aeruginosa lacZ-fused lasI expressed in Escherichia coli DH5alpha co-expressing pBAD-lasR assessed as 3-oxo-C12-AHL-induced effect at 0.47 mM after 3 hrs by beta-galactosidase assay relative to control; procedure, shortened: as §1
[6] = target: 3-(3-hydroxydecanoyloxy)decanoate synthase (Pseudomonas aeruginosa (strain ATCC 15692 / PAO1 / 1C / PRS 101 / LMG12228)) (UniProt Q51559); assay: Modulation of Pseudomonas aeruginosa lacZ-fused rhlA expressed in Escherichia coli DH5alpha co-expressing Ptac-rhlR assessed as C4-AHL-induced effect at 0.47 mM after 4 hrs by beta-galactosidase assay relative to control; procedure, shortened: as §2
[7] = target: 3-(3-hydroxydecanoyloxy)decanoate synthase (Pseudomonas aeruginosa (strain ATCC 15692 / PAO1 / 1C / PRS 101 / LMG12228)) (UniProt Q51559); assay: Modulation of Pseudomonas aeruginosa lacZ-fused rhlA expressed in Escherichia coli DH5alpha co-expressing Ptac-rhlR assessed as C4-AHL-induced effect at 0.70 mM after 4 hrs by beta-galactosidase assay relative to control
Procedure, shortened: (§3)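 E. coli DH5α carrying pECP61.5 (Ptac-rhlR, PrhlA-lacZ), grown overnight in LB with ampicillin 100 μg/ml and diluted to OD600 0.150. At OD600 1.0, 1 mM IPTG, 2 μM C4-HSL and compound or DMSO were added. Cultures were shaken 4 h at 37 °C, then β-galactosidase was read in Miller units. Activity is % of solvent sample, from triplicates per biological replicate, with at least two repeats.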

[8] = target: 3-(3-hydroxydecanoyloxy)decanoate synthase (Pseudomonas aeruginosa (strain ATCC 15692 / PAO1 / 1C / PRS 101 / LMG12228)) (UniProt Q51559); assay: Modulation of Pseudomonas aeruginosa lacZ-fused rhlA expressed in Escherichia coli DH5alpha co-expressing Ptac-rhlR assessed as C4-AHL-induced effect at 0.93 mM after 4 hrs by beta-galactosidase assay relative to control; procedure, shortened: as §3
[9] = target: T1, Acyl-homoserine-lactone synthase (Pseudomonas aeruginosa (strain ATCC 15692 / PAO1 / 1C / PRS 101 / LMG12228)); assay: Modulation of Pseudomonas aeruginosa lacZ-fused lasI expressed in Escherichia coli DH5alpha co-expressing pBAD-lasR assessed as 3-oxo-C12-AHL-induced effect at 0.17 mM after 3 hrs by beta-galactosidase assay relative to control; procedure, shortened: as §1
[10] = target: 3-(3-hydroxydecanoyloxy)decanoate synthase (Pseudomonas aeruginosa (strain ATCC 15692 / PAO1 / 1C / PRS 101 / LMG12228)) (UniProt Q51559); assay: Modulation of Pseudomonas aeruginosa lacZ-fused rhlA expressed in Escherichia coli DH5alpha co-expressing Ptac-rhlR assessed as C4-AHL-induced effect at 0.17 mM after 4 hrs by beta-galactosidase assay relative to control; procedure, shortened: as §2
[11] = target: T1, Acyl-homoserine-lactone synthase (Pseudomonas aeruginosa (strain ATCC 15692 / PAO1 / 1C / PRS 101 / LMG12228)); assay: Modulation of Pseudomonas aeruginosa lacZ-fused lasI expressed in Escherichia coli DH5alpha co-expressing pBAD-lasR assessed as 3-oxo-C12-AHL-induced effect at 0.33 mM after 3 hrs by beta-galactosidase assay relative to control; procedure, shortened: as §1
[12] = target: T1, Acyl-homoserine-lactone synthase (Pseudomonas aeruginosa (strain ATCC 15692 / PAO1 / 1C / PRS 101 / LMG12228)); assay: Modulation of Pseudomonas aeruginosa lacZ-fused lasI expressed in Escherichia coli DH5alpha co-expressing pBAD-lasR assessed as 3-oxo-C12-AHL-induced effect at 0.66 mM after 3 hrs by beta-galactosidase assay relative to control; procedure, shortened: as §1
[13] = target: 3-(3-hydroxydecanoyloxy)decanoate synthase (Pseudomonas aeruginosa (strain ATCC 15692 / PAO1 / 1C / PRS 101 / LMG12228)) (UniProt Q51559); assay: Modulation of Pseudomonas aeruginosa lacZ-fused rhlA expressed in Escherichia coli DH5alpha co-expressing Ptac-rhlR assessed as C4-AHL-induced effect at 0.66 mM after 4 hrs by beta-galactosidase assay relative to control; procedure, shortened: as §3
[14] = target: T1, Acyl-homoserine-lactone synthase (Pseudomonas aeruginosa (strain ATCC 15692 / PAO1 / 1C / PRS 101 / LMG12228)); assay: Modulation of Pseudomonas aeruginosa lacZ-fused lasI expressed in Escherichia coli DH5alpha co-expressing pBAD-lasR assessed as 3-oxo-C12-AHL-induced effect at 0.50 mM after 3 hrs by beta-galactosidase assay relative to control; procedure, shortened: as §1
[15] = target: 3-(3-hydroxydecanoyloxy)decanoate synthase (Pseudomonas aeruginosa (strain ATCC 15692 / PAO1 / 1C / PRS 101 / LMG12228)) (UniProt Q51559); assay: Modulation of Pseudomonas aeruginosa lacZ-fused rhlA expressed in Escherichia coli DH5alpha co-expressing Ptac-rhlR assessed as C4-AHL-induced effect at 0.50 mM after 4 hrs by beta-galactosidase assay relative to control; procedure, shortened: as §2
[16] = target: 3-(3-hydroxydecanoyloxy)decanoate synthase (Pseudomonas aeruginosa (strain ATCC 15692 / PAO1 / 1C / PRS 101 / LMG12228)) (UniProt Q51559); assay: Modulation of Pseudomonas aeruginosa lacZ-fused rhlA expressed in Escherichia coli DH5alpha co-expressing Ptac-rhlR assessed as C4-AHL-induced effect at 0.33 mM after 4 hrs by beta-galactosidase assay relative to control; procedure, shortened: as §2

Row | SMILES | Activity [1] [%] | Activity [2] [%] | Activity [3] [%] | Activity [4] [%] | Activity [5] [%] | Activity [6] [%] | Activity [7] [%] | Activity [8] [%] | Activity [9] [%] | Activity [10] [%] | Activity [11] [%] | Activity [12] [%] | Activity [13] [%] | Activity [14] [%] | Activity [15] [%] | Activity [16] [%]
1 | CCCCCCSC[C@@H]1CCC(=O)N1 | 74 | 61 | 106 | 126 | 87 | 126 | 130 | 145 |  |  |  |  |  |  |  | 
2 | CCCCCCCCCCCCSC[C@@H]1CCC(O)N1 (mixture of isomers) |  |  |  |  |  |  |  |  | 72 | 98 | 56 | 34 | 96 | 45 | 91 | 93
